Source: ChEMBL document CHEMBL3352450, “Indazole-type alkaloids from Nigella sativa seeds exhibit antihyperglycemic effects via AMPK activation in vitro” (J Nat Prod, 2014)

How the values were obtained:
HepG2 [1] = assay: Increase in glucose consumption in human HepG2 cells grown under low-glucose medium assessed as reduction in glucose levels at 25 uM incubated for 7 hrs by glucose assay; format: functional; set-up: scale not given: the % may be the effect or the level left
Procedure, shortened: (§1)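 HepG2 cells (kept in high-glucose DMEM with 10% FBS) were seeded at 4.0 × 10^4 cells/well for 8 h. They were then held overnight in low-glucose ([…]) medium with 2 mM glutamine and 1% FBS. Treatment lasted 7 h in that medium, with DMSO stocks and 0.1% DMSO as solvent control. Medium glucose was read by colorimetric kit at 490 nm, with 3 replicates, as mean ± SD.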

HepG2 [2] = assay: Toxicity against human HepG2 cells at 100 uM; format: cell-based; settings: hepg2, 100 µM
HepG2 [3] = assay: Increase in glucose consumption in human HepG2 cells grown under low-glucose medium assessed as reduction in glucose levels at 1 mM incubated for 7 hrs by glucose assay; format: functional; set-up: scale not given: the % may be the effect or the level left; procedure, shortened: as §1
[4] = molecular target: AMP-activated protein kinase, AMPK (Homo sapiens) (UniProt P54646+O43741+P54619+Q9UGJ0+Q9Y478+Q13131+Q9UGI9); assay: Increase in AMPK phosphorylation in human HepG2 cells at 25 to 100 uM incubated for 24 hrs by Western blotting method; format: cell-based
Procedure, shortened: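 HepG2 cells were grown in 6-well plates for 8 h, then held overnight in low-glucose medium and treated for 24 h. Lysis was in RIPA buffer with BCA protein assay. 20 μg/lane was run on 8% SDS-PAGE and blotted to PVDF, blocked in 5% milk, and probed overnight for p-AMPK (Thr172), AMPK and β-actin. HRP secondary was applied for 1 h, with ECL detection on film.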

Activity [4]	SMILES	Activity (HepG2 [1]) [%]	Activity (HepG2 [2])	Activity (HepG2 [3]) [%]
–	Cc1cc(O)c2c[n+]3n(c2c1)CCCC3	8	Non-toxic	–
–	CN(C)C(=N)NC(=N)N [METFORMIN]	–	–	24
–	COc1cc(C)cc2c1c(-c1ccc(O)cc1)[n+]1n2CCCC1	8	Non-toxic	–
Dose-dependent effect	COc1cc(C)cc2c1c[n+]1n2CCCC1	8	Non-toxic	–
–	C[C@@]1(O)CC(=O)c2c(n3[n+](c2-c2ccc(O)cc2)CCCC3)C1	8	Non-toxic	–
–	Cc1cc(O)c2c(-c3ccc(O)cc3)[n+]3n(c2c1)CCCC3	8	Non-toxic	–
Dose-dependent effect	COc1cc(C)cc2c1c(-c1ccc(O[C@@H]3O[C@H](CO)[C@@H](O)[C@H](O)[C@H]3O)cc1)[n+]1n2CCCC1	29	Non-toxic	–
